Compound activity: PubChem, several laboratories
HEK293 NFkB inh = lowers PMA/ionomycin-induced NF-kB signal in HEK293 cells; HEK-293 NF-kB luciferase reporter, luminescence; inhibition, % at 3 µM; 62,000 tested, 0.21% active; AID 465;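 active means inhibition above the mean of all tested compounds plus 3 SD, cut at about 40% in these data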;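 further: 0% = stimulated DMSO wells and 100% = 10 µM reference inhibitor 5653914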
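Signal: luciferase luminescence; Material: HEK-293 cells with stable firefly luciferase reporter driven by four HIV NF-kB elements; Probe or stimulus: PMA with ionomycin; Replication: tested once; Times: 1 h compound pretreatment, then 16 h stimulation at 37 °C, 5% CO2; Benchmarks: DMSO and 10 µM reference inhibitor; Evaluation: per-plate % inhibition versus controls.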
MT1-MMP txn act = MT1-MMP promoter transcription activation | 86,000 tested, 0.16% active | AID 750 | HT1080 MT1-MMP promoter luciferase reporter, luminescence, overnight; stronger effect = higher value | activation factor at 10 µM;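 active means activation factor of at least 2 for MT1-MMP transcription at 10 µM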
SF-1 act = SF-1 (human) activation; 65,000 tested, 1.9% active; activation, % at 10 µM; CHO-K1 Gal4-SF-1 LBD luciferase reporter; % increase over DMSO SF-1-specific signal;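 active means activation above the mean activation of all tested compounds plus 3 SD, cut at about 50% in these data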
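Assay system: CHO-K1 cells co-transfected with Gal4 DBD–human SF-1 LBD, 5xGal4 luciferase reporter; doses: 10 µM only; incubation: 20 h compound exposure at 37 °C after 1 h cell settling; signal: luciferase light emission; evaluation: percent activation versus DMSO; repeats: one test per compound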
RORa activator = RORA (human) activation; activation, % at 10 µM; CHO-K1 Gal4-RORA LBD luciferase reporter, luminescence; percent increase over mock-subtracted basal signal; P35398; 65,000 tested, 1.5% active;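 active means activation above the mean of all tested compounds plus 3 SD, cut at about 49% in these data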;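 further: 0% = DMSO-treated RORA cells and 100% = added signal equal to DMSO minus mock-transfected cells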
Target sequence (P35398 whole entry, looked up, the tested form may be a part): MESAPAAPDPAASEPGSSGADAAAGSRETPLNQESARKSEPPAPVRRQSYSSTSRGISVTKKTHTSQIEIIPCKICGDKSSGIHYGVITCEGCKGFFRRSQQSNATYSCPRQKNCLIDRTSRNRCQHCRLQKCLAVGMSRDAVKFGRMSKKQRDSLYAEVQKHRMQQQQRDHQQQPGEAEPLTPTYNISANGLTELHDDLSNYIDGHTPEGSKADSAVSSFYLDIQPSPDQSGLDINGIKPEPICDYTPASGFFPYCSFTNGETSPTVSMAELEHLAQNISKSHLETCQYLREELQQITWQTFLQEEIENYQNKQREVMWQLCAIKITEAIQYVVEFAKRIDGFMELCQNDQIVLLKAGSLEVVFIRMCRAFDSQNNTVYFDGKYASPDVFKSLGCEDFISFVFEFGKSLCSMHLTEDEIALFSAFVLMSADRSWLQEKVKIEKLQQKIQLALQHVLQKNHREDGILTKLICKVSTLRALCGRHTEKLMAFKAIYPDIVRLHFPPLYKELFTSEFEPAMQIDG
Jurkat viability = cytotoxic compounds reducing Jurkat cell viability | Jurkat E6.1 viability, ATP luminescence, 48 h | inhibition, % at 4 µM | 56,000 tested, 1.2% active | AID 463;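 active means inhibition above the mean inhibition of all tested compounds plus 3 SD, cut at about 28% in these data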
Active calls of the source: *; nt = not tested or not shown. Rows were chosen to be rich in hits. Some 2.9% of all compounds tested hit in one or more screens of this group.

SMILES	HEK293 NFkB inh	MT1-MMP txn act	SF-1 act	RORa activator	Jurkat viability
COc1nc(-c2ccccc2)ccc1-c1noc(-c2cccs2)n1	-1	1.5	49	48	4
COc1ccc(CNc2cc(C)nc3ncnn23)c(OC)c1	27	1	-30	-67	80*
Cn1nnnc1SCC(=O)Nc1ccc(Oc2ccc(Cl)cc2)cc1	4	1.1	-11	-13	51*
COc1ccc(-c2nc(C#N)c(NCC3CCCO3)o2)cc1OC (centres undefined)	-2	1.4	19	53*	-5
O=C(Nc1nnc(COc2ccc(F)cc2)s1)c1cccs1	12	0.9	15	13	4
COc1ccc(C2CC(=O)c3c([nH]c(C(=O)OC(C)C)c3C)C2)cc1OC (centres undefined)	11	nt	-4	8	nt
O=C(CC(Nc1ccccc1)C(=O)O)c1ccccc1 (centres undefined)	-27	0.8	35	59*	nt
COc1ccc2c(c1)OC1(C)CC2C(C(=O)c2ccccc2OC)C(=O)N1 (centres undefined)	3	1.1	-2	-20	-7
COc1cccc(OCC(=O)Nc2c(C(=O)Nc3ccc(OC)cc3OC)oc3ccccc23)c1	8	1.1	2	9	-5
Cc1cccc(-c2nnc(-c3ccccc3)o2)c1	-28	1.5	60*	46	4
Cc1cccc(OCC(=O)Nc2cc(C)c(C)cc2O)c1	-7	1	-23	-8	1
COc1ccc2c(c1)sc1nc(-c3ccccc3)cn12	67*	0	-89	-92	100*
N#Cc1nc(-c2ccc(OCc3ccccc3)cc2)oc1NCc1ccco1	13	1	1	-2	-6
Cc1nnc(SCCn2c(N3CC(C)CC(C)C3)nc3c2c(=O)[nH]c(=O)n3C)s1 (centres undefined)	11	0.9	7	-21	0
COc1ccc2c(c1)[nH]c1c(=O)n(CC3CCCO3)cnc12 (centres undefined)	nt	nt	51*	17	nt
CCOc1ccc(-c2cc(C(=O)N3CCN(c4ccccn4)CC3)c3ccccc3n2)cc1	4	0.9	91*	76*	4
CCOC(=O)N1CCN(CC(=O)Nc2ccc(Oc3ccccc3)cc2)CC1	nt	1.1	nt	nt	nt
NC(=O)CSc1nnc(Cc2csc(Nc3ccc(F)cc3)n2)n1Cc1ccccc1	nt	1	nt	nt	nt
CCOc1ccc(S(=O)(=O)NCCC(=O)OC(C)C(=O)N2CCc3ccccc32)cc1 (centres undefined)	21	1.1	-7	-23	10
COc1ccc2nc(N3CCCCC3)c(C#N)cc2c1	2	1.3	50*	31	1
O=c1/c(=C\c2ccc3c(c2)OCO3)sc2n1CCCN=2	-24	1.1	49	55*	5
COC(=O)C(C)Sc1nc2c(c(-c3ccc(OC)cc3)c1C#N)-c1ccccc1C2=O (centres undefined)	nt	1.1	nt	nt	nt
COc1ccc(-c2noc(CSc3ccccc3)n2)cc1OC	-4	1.7	68*	38	-2
C=CCNC(=O)c1cc(-c2ccc(Br)cc2)on1	-32	1.7	36	61*	-9
O=C(Nc1ccc2nc(-c3ccc(Br)o3)[nH]c2c1)c1cccs1	12	1.3	6	62*	11
SMILES	HEK293 NFkB inh	MT1-MMP txn act	SF-1 act	RORa activator	Jurkat viability
Cc1ccc(-c2nc(C#N)c(NCc3ccco3)o2)cc1	1	1.4	6	89*	8
COc1cccc(CNC(=O)CCS(=O)(=O)c2cccs2)c1	nt	1	nt	nt	nt
O=C(Cc1ccc(Cl)cc1)NCCN1CCCC1	6	1.2	8	9	-9
c1ccc(-c2noc(C34CC5CC(CC(C5)C3)C4)n2)nc1	-9	1.4	86*	42	-3
Cc1ccc(Cn2ccc(=O)c(OCc3c(Cl)cccc3Cl)c2C)cc1	nt	1.2	nt	nt	nt
Cc1sc2nc3n(c(=O)c2c1C)CCCS3	11	1.2	-13	-2	-6
CCOC(=O)c1ccc(NCc2ccncc2)cc1	nt	1.2	nt	nt	nt
COCCOC(=O)c1[nH]c2c(c1C)C(=O)CC(c1ccccc1)C2 (centres undefined)	30	nt	-19	-23	nt
COc1ccc(Cc2noc(-c3ccc(C)cc3)n2)cc1	15	1	4	0	-6
C=CCOC(=O)c1[nH]c2c(c1C)C(=O)CC(c1cc(OC)c(OC)c(OC)c1)C2 (centres undefined)	17	nt	-52	-24	43*
c1ccc(-n2ncc3c(NCCCN4CCOCC4)ncnc32)cc1	-12	1.8	43	26	0
CC1CCCN(C(=O)CCCn2c(=S)[nH]c3ccccc3c2=O)C1 (centres undefined)	nt	1	nt	nt	nt
COCC(=O)Nc1ccccc1C(=O)Nc1ccc(OC)cc1	5	1.2	59*	19	-4
COc1cc(Cn2c(C(=O)O)cc3sccc32)cc(OC)c1OC	13	1.1	2	10	nt
O=C1CN(C(=O)c2ccccc2F)c2ccccc2N1	-4	0.9	5	-16	-5
N#CC1=C(SCC(=O)c2ccccc2)NC2=C(C(=O)CCC2)C1c1ccco1 (centres undefined)	nt	1.1	100*	174*	nt
Cc1nn(C)c(C)c1/C=C/C(=O)c1cccs1	nt	1.8	nt	nt	nt
COc1cc(-c2cc(C(=O)N3CCN(c4ccccn4)CC3)c3ccccc3n2)cc(OC)c1OC	25	1.1	19	-8	11
Nc1nonc1-c1nc2ccccc2n1Cc1ccccc1	13	1.1	6	38	89*
CCOc1ccc(N(CC(=O)Nc2ccccc2C)S(=O)(=O)c2c(C)noc2C)cc1	36	0.4	2	27	91*
Cn1cc(Cl)c(-c2nc3ccccc3[nH]2)n1	-12	1.2	44	56*	nt
COc1cccc(C(=O)Nc2ccc(NC(C)=O)cn2)c1	8	1.4	35	16	0
CCOC(=O)c1ccc(-n2nc(C(F)(F)F)c3c(C)cc(=O)oc32)cc1	nt	1.2	nt	nt	nt
CCOC(=O)N1CCN(C(=O)c2cc(-c3ccc(OCC)cc3)nc3ccccc23)CC1	24	0.8	71*	136*	87*
N#Cc1nc(COc2ccccc2Cl)oc1NCc1cccnc1	nt	1.1	nt	nt	nt
SMILES	HEK293 NFkB inh	MT1-MMP txn act	SF-1 act	RORa activator	Jurkat viability
CN(C)c1ccc2c(c1)OC(N)=C(C#N)C2c1cccc(F)c1 (centres undefined)	44*	0.5	-56	-30	86*
Cc1cc(C)c(S(=O)(=O)Nc2ccc[nH]c2=O)c(C)c1	13	1.2	0	-13	6
CCC(NS(=O)(=O)c1ccc(C)cc1)C(=O)Nc1ccc(NC(C)=O)cc1 (centres undefined)	17	1.1	-4	-23	-3
COc1ccc(-c2nc(CS(=O)CC(=O)NCc3ccco3)c(C)o2)cc1 (centres undefined)	3	1.1	-24	13	-1
Cc1cc(C)c(NC(=O)c2ccoc2C)c(C)c1	nt	1.2	nt	nt	nt
COc1cc(NC(=O)c2cc3c(C)nc4ccccc4c3o2)cc(OC)c1OC	17	1.2	5	-11	5
